Measurements: article PMC2988655 (Journal of immunology (Baltimore, Md. : 1950), 2010)
Like-named read-outs stand apart in the source and are kept apart here. Where a SMILES comes first, the peptide text is derived from it. [ ]: non-standard residue; d: D form. The star is where a group is joined. Sta = CC(C)C[C@H](N)[C@@H](O)CC(=O)O; Isovaleryl = CC(C)CC(=O)*; CH2Cl = ClC*

Experiments:
[1] = test system: CD8^+ T cells present in PBMCs; conditions: PBMCs of the donor from whom the clone was derived; cited from earlier work
[2] = test system: HLA-I presentation of M. tuberculosis epitopes by H37Rv-eGFP-infected DCs; assay: cells; type: cell-based, human; conditions: for inhibition at 10 µg/mL: Homo sapiens, T-cell
[3] = molecular target: Purified 20S immunoproteasomes (Homo sapiens, UniProt P28062+P28065+P40306); assay: In vitro proteasome digestion of CFP10_2–21; type: biochemical; conditions: epoxomicin 1 μM, 20 h, 37°C
[4] = test system: DCs; assay: Toxicity of inhibitor to DCs; type: cell-based; conditions: human DCs
Procedure, shortened: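 Human DCs were derived from leukapheresis PBMCs. Adherent PBMCs were cultured 5 d with GM-CSF (10 ng/ml) and IL-4 (10 ng/ml) in RPMI 1640 with 10% pooled human serum, 4 mM L-glutamine and gentamicin (50 μg/ml).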

[5] = molecular target: T1, TAP (Homo sapiens, UniProt Q03518+Q03519); assay: ICP47-mediated TAP inhibition, intracellular IFN-γ staining of T cell clones; type: cell-based; conditions: adenovirus-ICP47-transduced DCs pulsed with 0.25–1 μg/ml cognate peptides
T1 sequence (Q03518 1-748): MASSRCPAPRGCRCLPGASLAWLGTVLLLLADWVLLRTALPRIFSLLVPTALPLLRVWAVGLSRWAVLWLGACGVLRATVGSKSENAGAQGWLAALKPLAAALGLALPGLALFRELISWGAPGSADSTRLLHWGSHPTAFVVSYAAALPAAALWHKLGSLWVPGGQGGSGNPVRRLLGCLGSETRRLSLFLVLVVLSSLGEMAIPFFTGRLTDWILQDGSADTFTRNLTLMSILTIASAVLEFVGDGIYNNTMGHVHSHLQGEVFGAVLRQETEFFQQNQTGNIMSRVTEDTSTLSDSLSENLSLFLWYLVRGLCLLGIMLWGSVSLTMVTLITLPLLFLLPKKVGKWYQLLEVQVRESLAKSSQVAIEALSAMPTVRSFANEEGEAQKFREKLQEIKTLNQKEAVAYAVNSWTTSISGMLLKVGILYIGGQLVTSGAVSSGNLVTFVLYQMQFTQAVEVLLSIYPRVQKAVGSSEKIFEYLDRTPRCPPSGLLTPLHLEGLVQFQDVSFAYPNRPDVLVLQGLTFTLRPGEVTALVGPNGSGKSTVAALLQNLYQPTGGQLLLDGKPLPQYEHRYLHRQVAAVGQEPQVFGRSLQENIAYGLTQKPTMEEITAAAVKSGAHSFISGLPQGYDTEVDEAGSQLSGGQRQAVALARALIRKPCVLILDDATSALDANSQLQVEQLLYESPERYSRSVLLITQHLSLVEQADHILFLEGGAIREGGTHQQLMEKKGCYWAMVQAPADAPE
T1 sequence (Q03519 1-686): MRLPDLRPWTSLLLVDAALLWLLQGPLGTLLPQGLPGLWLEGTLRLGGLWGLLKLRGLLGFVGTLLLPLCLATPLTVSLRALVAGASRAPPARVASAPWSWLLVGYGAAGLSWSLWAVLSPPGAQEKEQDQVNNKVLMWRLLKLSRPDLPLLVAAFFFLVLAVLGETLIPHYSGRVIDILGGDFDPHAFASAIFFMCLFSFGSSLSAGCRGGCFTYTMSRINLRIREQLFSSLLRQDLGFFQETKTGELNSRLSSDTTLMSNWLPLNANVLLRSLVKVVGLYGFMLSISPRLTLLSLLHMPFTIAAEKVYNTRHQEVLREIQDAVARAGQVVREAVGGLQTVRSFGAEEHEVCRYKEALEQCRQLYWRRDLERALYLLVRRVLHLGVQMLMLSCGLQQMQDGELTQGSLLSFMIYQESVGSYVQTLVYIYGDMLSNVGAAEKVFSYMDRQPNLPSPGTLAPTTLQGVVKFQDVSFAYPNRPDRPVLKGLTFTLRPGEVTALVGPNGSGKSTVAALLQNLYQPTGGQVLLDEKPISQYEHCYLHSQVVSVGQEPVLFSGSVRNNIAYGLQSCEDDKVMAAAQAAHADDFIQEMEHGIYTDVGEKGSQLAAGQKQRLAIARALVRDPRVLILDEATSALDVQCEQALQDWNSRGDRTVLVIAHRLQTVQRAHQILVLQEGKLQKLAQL

[6] = […], AAF-CMK at highest possible nontoxic dose, data not shown
[7] = cycloheximide 10 μg/ml, […], Fig. 5

Compound: EMKTDAATL [CFP10_3–11]
- Ex Vivo Frequency of CD8+ T cells present in PBMCs specific for the indicated epitope [1]: 1/646

Compound: AEMKTDAA [CFP10_2–9]
- Ex Vivo Frequency of CD8+ T cells present in PBMCs specific for the indicated epitope [1]: 1/102

Compound: CC(=O)N[C@@H](CC(C)C)C(=O)N[C@@H](CC(C)C)C(=O)N[C@H](C=O)CCCNC(=N)N [leupeptin]
- Effect on presentation of the EsxJ24–34 or CFP10_75–83 epitope [2, 6]: did not block

Compound: CC(C)CC(=O)N[C@H](C(=O)N[C@H](C(=O)N[C@@H](CC(C)C)[C@@H](O)CC(=O)N[C@@H](C)C(=O)N[C@@H](CC(C)C)[C@@H](O)CC(=O)O)C(C)C)C(C)C [pepstatin A] (Isovaleryl-VV[Sta]A[Sta]-OH)
- Effect on presentation of the EsxJ24–34 or CFP10_75–83 epitope [2, 6]: did not block

Compound: C[C@@H]1C[C@@H]([C@H](O)CC2CC(=O)NC(=O)C2)C(=O)[C@@H](C)C1 [Cycloheximide, cycloheximide]
- inhibition at 10 µg/mL ([2]; read-out: Inhibition of presentation of epitope CFP10_2–12): > 70%
- inhibition at 10 µg/mL ([2]; read-out: Inhibition of presentation of epitope EsxJ24–34): > 70%
- Effect on presentation of the HLA-E–presented epitope [2, 7]: enhanced presentation
- Effect on presentation of the epitope CFP10_2–9 [2, 7]: only slightly inhibited

Compound: CO/C1=C\C(C)=C\[C@@H](C)[C@@H](O)[C@@H](C)C/C(C)=C/C=C/[C@H](OC)[C@@H]([C@@H](C)[C@@H](O)[C@H](C)[C@@]2(O)C[C@@H](O)[C@H](C)[C@@H](C(C)C)O2)OC1=O [Bafilomycin, bafilomycin]
- Effect on presentation of all of the epitopes examined ([2]; […], BFA 0.1 μg/ml, bafilomycin 0.2 μM, Fig. 1): did not significantly inhibit

Compound: CCN(CC)CCCC(C)Nc1ccnc2cc(Cl)ccc12 (stereo not shown) [chloroquine]
- Effect on presentation of the EsxJ24–34 or CFP10_75–83 epitope [2]: neither of these epitopes was inhibited

Compound: CC[C@H](C)[C@H](NC(=O)[C@H]([C@@H](C)CC)N(C)C(C)=O)C(=O)N[C@H](C(=O)N[C@@H](CC(C)C)C(=O)[C@@]1(C)CO1)[C@@H](C)O [Epoxomicin, epoxomicin]
- Effect on presentation of CFP10_2–9 and Ag85B144–153 epitopes ([2]; epoxomicin 1–10 μM, […], Fig. 2): ablated
- Effect on amount of CFP10_2–11 generated from CFP10_2–21 by proteasomes ([3]; IFN-γ ELISPOT and LC-MS): drastically reduced
- Effect on generation of CFP10_2–12 from CFP10_2–21 by proteasomes ([3]; detectible by T cell assay but not LC-MS): enhanced the generation
- Highest dose that was nontoxic to DCs [4]: 10 µM

Compound: C[C@H](N)C(=O)N[C@@H](C)C(=O)N[C@@H](Cc1ccccc1)C(=O)CCl [AAF-CMK] (H-Ala-Ala-Phe-CH2Cl)
- Effect on presentation of the EsxJ24–34 or CFP10_75–83 epitope [2, 6]: no effect

Compound: ICP47: HSV-1–encoded protein, prevents peptide binding to cytosolic face of TAP; expressed from an adenovirus vector
- Effect on presentation of cognate peptide to CD8+ T cell clones [5]: no effect
